Assay results from different studies.
Protocols differ between the studies behind these lines.
Target: Phosphatidylinositol 4,5-bisphosphate 3-kinase catalytic subunit gamma isoform (PIK3CG, Homo sapiens, UniProt P48736)

SMILES	effect on	action	method	concentration	measurement	result
CC#CC(=O)N1CCC[C@H]1c1nc(-c2ccc(C(=O)Nc3ccccn3)cc2)c2c(N)nccn12	enzyme activity	inhibitor	–	1 µM	inhibition	0%
N#Cc1ccc(NC(=O)Nc2ccccc2)cc1	cell-free assay	–	competition with immobilised ligand	25 µM	remaining binding	77%
C1=C/COCc2cc(ccc2OCCN2CCCC2)Nc2nccc(n2)-c2cccc(c2)COC/1	binding	–	–	0.1 µM	remaining binding	4.3%
CO[C@@H]1[C@H](N(C)C(=O)c2ccccc2)C[C@H]2O[C@]1(C)n1c3ccccc3c3c4c(c5c6ccccc6n2c5c31)C(=O)NC4	enzyme activity	inhibitor	–	1 µM	inhibition	34%
Cc1nc(NC(=O)N2CCC[C@H]2C(N)=O)sc1-c1ccnc(C(C)(C)C(F)(F)F)c1	enzyme activity	inhibitor	ADP detection	10 µM	inhibition	73.3%
C#Cc1cnc(Nc2ccnc(CO)c2)nc1Nc1ccccc1S(C)(=O)=NC#N (stereo not shown)	cell-free assay	–	–	1 µM	remaining signal	15%
COc1ccc2[nH]c3c4[nH]c5ccc(OC)cc5c4c4c(c3c2c1)C(=O)NC4=O	binding	–	–	1 µM	remaining binding	87%
CCCCC(=O)Nc1ccc(-c2ccc3ncn(CCC)c(=O)c3c2)cn1	binding	–	competition with immobilised ligand	0.5 µM	remaining binding	100%
COc1ccc2oc(-c3ccc4nc(N)oc4c3)c/c(=N\c3ccccc3NC(=O)CCN)c2c1	enzyme activity	inhibitor	–	1 µM	remaining activity	98%
C[C@H]1CC[C@H](n2c3cnccc3c3cnc(Nc4ccc5c(n4)CCN(C(=O)CO)C5)nc32)CC1	cell-free assay	–	–	1 µM	remaining signal	47%
